The source made the active and inactive calls. The rule behind the calls is not given here.
Assays:
[1] = tested on: Jurkat; test: Phototoxicity against human Jurkat cells irradiated with 3.75 J/cm'2 after 72 hrs by MTT assay; type: functional, cell-based; details: light or radiation study
Summary of the method: (§1)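 Cells were seeded at 8 × 10³ and preincubated 18 h at 37 °C, 5% CO₂. Jurkat and K-562 grew in RPMI-1640, MCF-7 and NCTC-2544 in DMEM, and LoVo in Ham's F12, all with 10% FBS plus penicillin and streptomycin. Compounds in DMSO were diluted in HBSS, pH 7.2 (range 20–0.31; DMSO ≤1%) and applied 30 min at 37 °C. Wells were then UV-A irradiated (365 nm; 2.5 or 3.75 J/cm²), medium was replaced, and MTT was read after 72 h.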

[2] = tested on: Jurkat; test: Phototoxicity against human Jurkat cells irradiated with 2.5 J/cm'2 after 72 hrs by MTT assay; type: functional, cell-based; details: light or radiation study; summary of the method: as §1
[3] = tested on: Jurkat; test: Cell cycle arrest in human Jurkat cells assessed as accumulation in S phase at 1 uM irradiated with 20 J/cm'2 after 24 hrs by flow cytometry; type: functional
Summary of the method: (§2)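 Exponentially growing Jurkat cells (5 × 10⁵) were irradiated with compound present. Drug was removed, and cells were kept 24 h in RPMI-1640, fixed in ice-cold 70% ethanol, and treated overnight with RNAse (10 KU/mL) in PBS. Cells were stained with propidium iodide and run on a flow cytometer, with DNA content reported as the fraction of cells in each cycle phase.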

[4] = tested on: Jurkat; test: Induction of apoptosis in human Jurkat cells assessed as phosphatidylserine esposure after 2 hrs using annexin-V FITC and PI staining by flow cytometry; type: functional, cell-based
Summary of the method: (§3)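 Jurkat cells (100,000) were irradiated (2.5 J/cm²) with compound present and centrifuged 30 min, 1 h or 2 h later. They were stained with Annexin V-FITC/PI for 15 min in the dark, and FITC (FL1) and PI (FL3) were read by flow cytometry, with at least 10,000 events. Cells were classed as intact, early apoptotic, late apoptotic/necrotic or necrotic. Values are the mean of three experiments.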

[5] = tested on: Jurkat; test: Induction of apoptosis in human Jurkat cells assessed as lysosomal dysfunction at 1 uM after 4 hrs post-irradiation with 2.5 J/cm'2 using acridine orange dye by flow cytometry; type: functional
Summary of the method: (§4)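 Jurkat cells were irradiated (2.5 J/cm²) with compound present and collected at 2 and 4 h. They were resuspended in RPMI-1640 containing acridine orange, and the percentage of red-fluorescent cells (intact lysosomes) was scored by flow cytometry. Values are mean ± SD of at least three independent experiments.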

[6] = tested on: Jurkat; test: Induction of apoptosis in human Jurkat cells assessed as induction of loss of membrane potential at 1 uM after 2 hrs post-irradiation with 20 J/cm'2 using JC1 staining by FACS; type: functional
Summary of the method: (§5)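 Irradiated Jurkat cells treated with compound were collected 2 and 4 h after irradiation and resuspended in HBSS containing JC-1. Green (FL1) and orange (FL2) fluorescence were read by flow cytometry, with at least 10,000 events per sample. Values are mean ± SD of at least three independent experiments.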

[7] = tested on: Jurkat; test: Induction of apoptosis in human Jurkat cells assessed as induction of loss of membrane potential at 1 uM after 4 hrs post irradiation with 20 J/cm'2 using JC1 staining by FACS; type: functional; summary of the method: as §5
[8] = tested on: Jurkat; test: Induction of apoptosis in human Jurkat cells assessed as induction of loss of membrane potential at 1 uM after 2 hrs post-irradiation with 20 J/cm'2 by flow cytometry; type: functional; summary of the method: as §5
[9] = tested on: Jurkat; test: Induction of apoptosis in human Jurkat cells assessed as induction of loss of membrane potential at 1 uM after 4 hrs post-irradiation with 20 J/cm'2 by flow cytometry; type: functional; summary of the method: as §5
[10] = tested on: Nucleic Acid; test: Binding affinity to salmon testes DNA assessed as intercalation by linear dichroism experiment; type: nucleic-acid assay; details: Salmonidae
Summary of the method: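 Salmon testes DNA was mixed with compound at [Drug]/[DNA] ratios of 0, 0.02 and 0.04 in 10 mM phosphate buffer, pH 7.2. Samples were oriented in a rotating cylindrical flow cuvette (0.14 cm path, 800 rpm), and linear dichroism spectra were recorded over roughly 250–450 nm.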

[11] = tested on: Jurkat; test: Induction of lipid peroxidation in human Jurkat cells irradiated with 2.5 J/cm'2 assessed as increase in malondialdehyde production after 24 hrs by TBARS assay relative to untreated control; type: functional, cell-based
Summary of the method: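 Jurkat cells (500,000) were irradiated (2.5 J/cm²) with compound present and incubated 24 h. Supernatant was kept with BHT, and cells were lysed in 1% SDS, with protein measured by the Peterson method. Malondialdehyde was measured by thiobarbituric acid reaction (fluorescence, 553 nm) against a 1,1,3,3-tetraethoxypropane standard curve. Results are given as nmol TBARS normalized to protein.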

[12] = tested on: Jurkat; test: Induction of apoptosis in human Jurkat cells assessed as lysosomal dysfunction at 1 uM after 2 hrs post-irradiation with 2.5 J/cm'2 using acridine orange dye by flow cytometry; type: functional; summary of the method: as §4
[13] = tested on: Jurkat; test: Induction of apoptosis in human Jurkat cells assessed as increase in mitochondrial ROS production at 1 uM after 6 hrs post-irradiation with 2.5 J/cm'2 by FACS analysis; type: functional
Summary of the method: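 Jurkat cells were irradiated (2.5 J/cm²) with compound present and collected 6 h later. They were resuspended in HBSS with hydroethidine and DCFDA (2.5 and 5, respectively) and held at 37 °C for 15 or 30 min. Flow cytometry used 488 nm excitation, reading 620 nm for HE and 530 nm for DCF, with at least 10,000 events. Values are mean ± SD, three independent experiments.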

[14] = tested on: Jurkat; test: Induction of apoptosis in human Jurkat cells assessed as increase in mitochondrial ROS production at 2.5 uM after 6 hrs post-irradiation with 2.5 J/cm'2 by FACS analysis; type: functional
Summary of the method: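 Jurkat cells were collected 6 h after UV-A irradiation (2.5 J/cm²) with the compound and resuspended in HBSS with hydroethidine 2.5 µM or DCFDA 5 µM. They were incubated at 37 °C for 15 or 30 min. Flow cytometry used 488 nm excitation, with emission at 620 nm (HE) or 530 nm (DCF), acquiring ≥10,000 events. Values are means ± SD of three independent experiments.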

[15] = tested on: Jurkat; test: Cell cycle arrest in human Jurkat cells assessed as accumulation in subG1 phase at 1 uM irradiated with 20 J/cm'2 after 24 hrs by flow cytometry; type: functional; summary of the method: as §2
[16] = Phototoxicity against human sNCTC-2544 cells irradiated with 3.75 J/cm'2 after 72 hrs by MTT assay; type: functional, cell-based; details: NCTC-2544, light or radiation study; summary of the method: as §1
[17] = Phototoxicity against human sNCTC-2544 cells irradiated with 2.5 J/cm'2 after 72 hrs by MTT assay; type: functional, cell-based; details: NCTC-2544, light or radiation study; summary of the method: as §1
[18] = tested on: MCF7; test: Phototoxicity against human MCF7 cells irradiated with 3.75 J/cm'2 after 72 hrs by MTT assay; type: functional, cell-based; details: MCF7, light or radiation study; summary of the method: as §1
[19] = tested on: MCF7; test: Phototoxicity against human MCF7 cells irradiated with 2.5 J/cm'2 after 72 hrs by MTT assay; type: functional, cell-based; details: MCF7, light or radiation study; summary of the method: as §1
[20] = tested on: LoVo; test: Phototoxicity against human LoVo cells irradiated with 3.75 J/cm'2 after 72 hrs by MTT assay; type: functional, cell-based; details: light or radiation study; summary of the method: as §1
[21] = tested on: LoVo; test: Phototoxicity against human LoVo cells irradiated with 2.5 J/cm'2 after 72 hrs by MTT assay; type: functional, cell-based; details: light or radiation study; summary of the method: as §1
[22] = tested on: K562; test: Phototoxicity against human K562 cells irradiated with 3.75 J/cm'2 after 72 hrs by MTT assay; type: functional, cell-based; details: K562, light or radiation study; summary of the method: as §1
[23] = tested on: K562; test: Phototoxicity against human K562 cells irradiated with 2.5 J/cm'2 after 72 hrs by MTT assay; type: functional, cell-based; details: K562, light or radiation study; summary of the method: as §1
[24] = tested on: Jurkat; test: Cell cycle arrest in human Jurkat cells assessed as accumulation in G1 phase at 1 uM irradiated with 25 J/cm'2 after 24 hrs by flow cytometry
[25] = tested on: Jurkat; test: Cell cycle arrest in human Jurkat cells assessed as accumulation in G2/M phase at 1 uM irradiated with 25 J/cm'2 after 24 hrs by flow cytometry
[26] = tested on: Jurkat; test: Induction of apoptosis in human Jurkat cells assessed as phosphatidylserine esposure after 30 mins using annexin-V FITC and PI staining by flow cytometry; type: functional, cell-based; summary of the method: as §3

Compound	IC50 [1] [nM]	IC50 [2] [nM]	Activity [3] [%]	Activity [5] [%]	Activity [6] [%]	Activity [7] [%]	Activity [8] [%]	Activity [9] [%]	Activity [10]	Activity [11]	Activity [12] [%]	Activity [13] [%]	Activity [15] [%]	IC50 [16] [nM]	IC50 [17] [nM]	IC50 [18] [nM]	IC50 [19] [nM]	IC50 [20] [nM]	IC50 [21] [nM]	IC50 [22] [nM]	other results
CCOC(=O)c1cc2c(n1Cc1ccccc1)-c1[nH]c(=O)c(S(=O)(=O)c3ccccc3)cc1CC2	600	800	8.2	55.82	75.74	32.82	24.26	67.18	inactive	Dose-dependent effect	29.76	24.4	68.5	1000	1100	800	900	800	900	600	Activity [4]: Active; Activity [14]: Active; IC50 [23]: 900 nM; Activity [24]: 16.1%; Activity [25]: 7.2%
CCOC(=O)c1cc2c(n1C)-c1[nH]c(=O)c(S(=O)(=O)c3ccccc3)cc1CC2	500	700	6.6	36.97	98.68	94.8	1.3	5.14	inactive	Dose-dependent effect	29.72	0.7	63.3	1100	1200	1000	1200	1000	1100	900	Activity [26]: Active; IC50 [23]: 1000 nM; Activity [24]: 16.1%; Activity [25]: 14%
CCOC(=O)c1cc2c(n1Cc1ccc(OC)cc1)-c1[nH]c(=O)c(S(=O)(=O)c3ccccc3)cc1CC2	700	800	6.1	63.16	55.57	25.86	44.43	47.07	inactive	Dose-dependent effect	58.5	79.08	74.7	1600	1900	1300	1600	1000	1100	900	Activity [4]: Active; Activity [14]: Active; IC50 [23]: 1000 nM; Activity [24]: 12.6%; Activity [25]: 6.6%
